Assay results pooled from the literature.
Protocols differ between the studies behind these lines.
Target: Amine oxidase [flavin-containing] A (MAOA, Homo sapiens, UniProt P21397)
Observed: enzyme activity
Action: inhibitor
Sequence (P21397 1-527, as in one of the studies): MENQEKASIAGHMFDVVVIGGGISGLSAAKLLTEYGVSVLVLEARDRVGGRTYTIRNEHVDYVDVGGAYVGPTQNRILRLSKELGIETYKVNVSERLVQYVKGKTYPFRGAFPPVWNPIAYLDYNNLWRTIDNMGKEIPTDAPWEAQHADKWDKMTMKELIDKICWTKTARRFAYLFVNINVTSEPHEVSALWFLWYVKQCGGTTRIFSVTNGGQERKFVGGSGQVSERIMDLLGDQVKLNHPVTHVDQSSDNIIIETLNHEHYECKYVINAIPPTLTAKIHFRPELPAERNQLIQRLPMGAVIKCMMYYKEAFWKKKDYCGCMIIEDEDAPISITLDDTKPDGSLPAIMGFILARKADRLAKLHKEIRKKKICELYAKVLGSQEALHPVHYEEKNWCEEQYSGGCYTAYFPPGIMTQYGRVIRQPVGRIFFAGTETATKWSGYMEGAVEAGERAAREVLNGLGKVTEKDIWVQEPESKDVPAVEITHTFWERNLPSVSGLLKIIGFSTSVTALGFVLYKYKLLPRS

Structure (SMILES) | method | pH | measurement | value
c1cc2c(cc1C1CCCCC1)c1c3n2CCNC3CCC1 (centres unmarked) | – | pH 7.5 | Ki | 5.3 µM
O=C(O)c1cc(O)c2c(c1)C(=O)c1cc(O)cc(O)c1C2=O | – | – | IC50 | 47.1 µM
O=c1c(O)c(-c2ccc(O)c(O)c2)oc2cc(O)ccc12 | – | – | IC50 | 4.62 µM
CN1CCN(C(=O)CN[C@@H]2C[C@H]2c2ccc(OCc3ccccc3)cc2)CC1 | luciferase | – | IC50 | 0.51 µM
C#CCOc1ccc(/C=C/C(=O)N2CCc3ccccc3C2)cc1OC | fluorescence | – | IC50 | 64 µM
O=C1C[C@@H](c2ccc(O)cc2)Oc2cc(O)cc(O)c21 | – | – | IC50 | 8.64 µM
COc1ccc(/C=C/C(=O)N2CCC(Cc3ccccc3)CC2)cc1OC | fluorescence | – | IC50 | 66.1 µM
COC(=O)c1ccc(C(=O)OC)c(NC(=O)c2cc(Cl)ccc2O)c1 | – | – | IC50 | > 5 µM
O=C1c2c(O)cc(O)cc2O[C@H](c2ccc(O)cc2)[C@H]1O | – | – | IC50 | 14.6 µM
COc1cc(/C=C/C(=O)N2CCc3ccccc3C2)ccc1OC1CCCCC1 | fluorescence | – | IC50 | 65.3 µM
O=C(Nc1ccc([N+](=O)[O-])cc1Cl)c1cc2ccccc2o1 | – | – | IC50 | 0.293 µM
